# According to paper PMC5659729 (Life sciences, 2017):
# Entries after “also recorded” stand apart in the source; their conditions may differ.
# What was measured:
# [1] = tested on: gastric mucosa of Swiss Webster mice; assay: Histopathological evaluation of stomach sections; assay type: in vivo; conditions: DCF 100 mg/kg alone or after TPPU 0.1 mg/kg or OME 50 mg/kg
# [2] = tested on: gastric epithelial cells; assay: TUNEL assay of gastric cell apoptosis; assay type: in vivo, mice; conditions: for DCF-induced apoptosis of stomach epithelial cells (TUNEL) versus DCF: pre-treatment TPPU 0.1 mg/kg or OME 50 mg/kg before DCF 100 mg/kg
# [3] = Quantification of drugs in plasma by LC-MS/MS; assay type: in vivo, mice; conditions: for Alterations in blood levels when TPPU and DCF co-administered: TPPU 0.1 mg/kg/day + DCF 100 mg/kg
# [4] = tested on: TxB2/PGE2; assay: PGE2 and TxB2 in plasma; assay type: in vivo, mice; conditions: for Level of TxB2/PGE2 in plasma of DCF treated mice: TPPU 0.1 mg/kg or omeprazole 50 mg/kg + DCF 100 mg/kg
# [5] = tested on: TNF-α; assay: Inflammatory marker in serum by ELISA; assay type: in vivo, mice; conditions: for Level of TNF-α in serum versus DCF: pre-treatment TPPU 0.1 mg/kg or OME 50 mg/kg before DCF 100 mg/kg
# [6] = tested on: IL-6; assay: Inflammatory marker in serum by ELISA; assay type: in vivo, mice; conditions: for Level of IL-6 in serum versus vehicle: DCF 100 mg/kg p.o. single dose; for Level of IL-6 in serum versus DCF: pre-treatment TPPU 0.1 mg/kg or OME 50 mg/kg before DCF 100 mg/kg
# Summary of the method: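 Blood without anticoagulant was collected at sacrifice 6 h post-dose and spun at 4 °C. Serum IL-6 was measured with a pre-coated mouse ELISA kit, in duplicate, n=3–4 animals, reported as mean ± SD.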
# [7] = Quantification of pH in gastric content; assay type: in vivo, mice; conditions: DCF 100 mg/kg single dose; TPPU 0.1 mg/kg 7 days + DCF; omeprazole 50 mg/kg 5 days + DCF
# [8] = tested on: Swiss Webster mice; assay: Diclofenac-induced gastric ulcers, ulcer index scoring; assay type: in vivo
# [9] = cited from earlier work
# [10] = 16 h after radioactive omeprazole administration; cited from earlier work
# [11] = tested on: CYP3A4; conditions: cited from earlier work
# [12] = tested on: COX; assay: PGE2 in stomach as marker of COX activity; assay type: in vivo, mice; conditions: TPPU 0.1 mg/kg or OME 50 mg/kg + DCF 100 mg/kg
# [13] = tested on: DCF-induced intestinal ulcers; conditions: cited from earlier work
# [14] = mice; cited from earlier work
# [15] = tested on: recombinant mouse sEH; conditions: affinity purified recombinant mouse sEH; cited from earlier work
# [16] = tested on: piroxicam-induced inflammatory bowel disease; conditions: cited from earlier work
smiles,measurement,setting,value
"O=C(O)Cc1ccccc1Nc1c(Cl)cccc1Cl [Diclofenac, diclofenac sodium]",Histopathological observation of gastric mucosa,[1],ulceration was observed
same,Apoptosis of stomach epithelial cells (TUNEL positive cells) versus vehicle,"[2]; DCF 100 mg/kg, listed as DCF",increased apoptosis significantly
same,concentration at 6 h,"[3]; Swiss Webster, mouse, plasma, oral, Mean plasma concentration of DCF, mice that received DCF or DCF + TPPU",4 µg/mL
same,Alterations in blood levels when TPPU and DCF co-administered,[3],not observed
same,"Mean plasma concentration of diclofenac, diclofenac only versus DCF + OME","[3]; difference not significant, n=4",approximately 2 times
same,Levels of TxB2/PGE2 in plasma versus vehicle,[4]; DCF 100 mg/kg,significantly decreased
same,Levels of PGE2 in plasma versus vehicle,[4]; data not shown,not statistically (data not shown) different
same,Level of TxB2 in plasma,"[4]; mice treated with only DCF, level of detection 20 pM",< 20 pM
same,Level of TNF-α in serum versus vehicle,[5]; DCF 100 mg/kg p.o. single dose,significant increase (p < 0.05); also recorded: increased level of TNF-α significantly
same,Level of IL-6 in serum versus vehicle,[6],increased levels of IL-6 significantly
same,Level of IL-6 in serum versus vehicle,[6]; listed as DCF,significant increase (p < 0.05)
same,Effect on pH of stomach (gastric content),[7],did not alter the pH of stomachs
same,Gastric ulcer score 18 h after dosing,"[8]; single DCF dose 100 mg/kg, 18 h",returned to normal levels
COc1ccc2[nH]c([S+]([O-])Cc3ncc(C)c(OC)c3C)nc2c1 (stereo not shown) [Omeprazole],Histopathological observation of gastric mucosa,[1],minimized gastric erosion
same,DCF-induced apoptosis of stomach epithelial cells (TUNEL) versus DCF,[2]; listed as OME,decreased apoptosis significantly
same,Half-life monitored in the blood,[9],5 to 15 min
same,Level of TxB2/PGE2 in plasma of DCF treated mice,[4],increased the level of TxB2/PGE2
same,Level of TNF-α in serum versus DCF,[5]; listed as OME,normalized the level of these cytokines
same,Level of IL-6 in serum versus DCF,[6]; listed as OME,normalized the level of these cytokines
same,Radioactivity of the stomach relative to blood,[10],100 times
same,Effect on activity of CYP3A4,[11],increase activity of CYP3A4
same,Effect on COX activity in stomach (level of PGE2) of DCF treated mice,[12],did not increase the activity of COX
same,Incidence of ulceration relative to TPPU + DCF treated animals,[8]; OME 50 mg/kg + DCF 100 mg/kg versus TPPU 0.1 mg/kg + DCF,higher
"CCC(=O)N1CCC(NC(=O)Nc2ccc(OC(F)(F)F)cc2)CC1 [TPPU, N-[1-(1-oxopropyl)-4-piperidinyl]-N′-[4-(trifluoromethoxy)phenyl)-urea]",Effect on DCF-induced intestinal ulcers,[13],decreased DCF-induced intestinal ulcers
same,Histopathological observation of gastric mucosa,[1],Ulceration was minimal
same,DCF-induced apoptosis of stomach epithelial cells (TUNEL) versus DCF,[2],decreased DCF-induced apoptosis of gastric cells; also recorded: decreased apoptosis significantly
same,Oral availability,[14],high oral availability
same,Level of TxB2/PGE2 in plasma of DCF treated mice,[4],increased the level of TxB2/PGE2
same,Level of TNF-α in serum versus DCF,[5],normalized the level of these cytokines; also recorded: decreased level of TNF-α significantly
same,Level of IL-6 in serum versus DCF,[6],normalized the level of these cytokines; also recorded: decreased level of IL-6 significantly
same,Effect on COX activity in stomach (level of PGE2) of DCF treated mice,[12],did not increase the activity of COX
"O=C(NC12CC3CC(CC(C3)C1)C2)N[C@H]1CC[C@H](Oc2ccc(C(=O)O)cc2)CC1 [t-AUCB, trans-4-[4-(3-adamantan-1-yl-ureido)-cyclohexyloxy]-benzoic acid]",Effect on piroxicam-induced inflammatory bowel disease,[16],decrease piroxicam (a COX inhibitor)-induced inflammatory bowel disease
